Assay results from ChEMBL document CHEMBL1144897, “A potent, selective inhibitor of matrix metalloproteinase-3 for the topical treatment of chronic dermal ulcers” (J Med Chem, 2003).

Assays:
Stromelysin-1 = Stromelysin-1 (Homo sapiens, UniProt P08254)
Matrilysin = target: T1, Matrilysin (Homo sapiens, UniProt P09237); test: Inhibition of human matrix metalloprotease-7 (MMP-7)
T1 sequence (P09237 whole entry): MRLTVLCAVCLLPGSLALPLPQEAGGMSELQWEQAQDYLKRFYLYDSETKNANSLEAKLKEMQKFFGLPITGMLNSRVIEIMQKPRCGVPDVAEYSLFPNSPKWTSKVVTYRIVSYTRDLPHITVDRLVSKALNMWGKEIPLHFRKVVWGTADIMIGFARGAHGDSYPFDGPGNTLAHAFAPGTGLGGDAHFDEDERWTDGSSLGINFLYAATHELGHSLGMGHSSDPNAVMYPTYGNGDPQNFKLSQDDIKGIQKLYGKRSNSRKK

[1] = target: Matrix metalloproteinase-14 (Homo sapiens, UniProt P50281); test: Inhibition of Matrix metalloprotease-14
How it was run: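 Catalytic-domain MMP-14 stock (10 μM) activated with trypsin (5 μg/mL) for 20 min at 25 °C, then quenched with soybean trypsin inhibitor (50 μg/mL). Run in Tris buffer pH 7.5 (100 mM Tris, 100 mM NaCl, 10 mM CaCl₂, 0.16% Brij 35) with 1 nM enzyme and 10 μM Mca-Pro-Leu-Gly-Leu-Dpa-Ala-Arg-NH₂ (final). Fluorogenic cleavage read; IC50 derived.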

[2] = target: Matrix metalloproteinase-9 (Homo sapiens, UniProt P14780); test: Inhibition of human matrix metalloprotease-9 (MMP-9)
Sequence of Matrix metalloproteinase-9 (P14780 whole entry): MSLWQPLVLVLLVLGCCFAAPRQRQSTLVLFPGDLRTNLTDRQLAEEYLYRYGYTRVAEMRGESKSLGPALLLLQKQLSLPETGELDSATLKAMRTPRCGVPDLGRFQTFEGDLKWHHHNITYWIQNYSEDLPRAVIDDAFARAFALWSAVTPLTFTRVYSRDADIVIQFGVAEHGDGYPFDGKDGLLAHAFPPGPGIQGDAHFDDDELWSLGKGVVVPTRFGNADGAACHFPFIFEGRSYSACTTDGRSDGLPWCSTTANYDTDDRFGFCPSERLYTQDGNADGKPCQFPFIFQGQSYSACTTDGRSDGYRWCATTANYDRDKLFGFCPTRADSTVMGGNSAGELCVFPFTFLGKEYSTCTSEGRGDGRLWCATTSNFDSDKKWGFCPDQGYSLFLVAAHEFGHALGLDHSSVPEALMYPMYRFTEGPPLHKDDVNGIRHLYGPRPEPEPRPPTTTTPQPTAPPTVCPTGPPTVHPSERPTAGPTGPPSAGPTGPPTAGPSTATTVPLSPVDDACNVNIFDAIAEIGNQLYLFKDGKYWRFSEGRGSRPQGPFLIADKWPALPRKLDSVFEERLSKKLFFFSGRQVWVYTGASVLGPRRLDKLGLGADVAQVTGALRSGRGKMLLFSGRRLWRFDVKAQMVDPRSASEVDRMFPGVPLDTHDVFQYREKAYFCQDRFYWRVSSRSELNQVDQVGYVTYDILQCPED
How it was run: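 Human catalytic-domain MMP-9 stock (1 μM) activated with 1 mM APMA for 1 h at 37 °C. Assayed at 1 nM enzyme in Tris buffer pH 7.5 (100 mM Tris, 100 mM NaCl, 10 mM CaCl₂, 0.16% Brij 35) with ≤1% DMSO. Inhibitor preincubated 15 min at 37 °C, then 5 μM Mca-Arg-Pro-Lys-Pro-Tyr-Ala-Nva-Trp-Met-Lys(Dnp)-NH₂ added for 1 h at 37 °C. Fluorescence read at ex 328/em 393 nm; IC50 taken from dose–response.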

Sequence of Stromelysin-1 (P08254 whole entry): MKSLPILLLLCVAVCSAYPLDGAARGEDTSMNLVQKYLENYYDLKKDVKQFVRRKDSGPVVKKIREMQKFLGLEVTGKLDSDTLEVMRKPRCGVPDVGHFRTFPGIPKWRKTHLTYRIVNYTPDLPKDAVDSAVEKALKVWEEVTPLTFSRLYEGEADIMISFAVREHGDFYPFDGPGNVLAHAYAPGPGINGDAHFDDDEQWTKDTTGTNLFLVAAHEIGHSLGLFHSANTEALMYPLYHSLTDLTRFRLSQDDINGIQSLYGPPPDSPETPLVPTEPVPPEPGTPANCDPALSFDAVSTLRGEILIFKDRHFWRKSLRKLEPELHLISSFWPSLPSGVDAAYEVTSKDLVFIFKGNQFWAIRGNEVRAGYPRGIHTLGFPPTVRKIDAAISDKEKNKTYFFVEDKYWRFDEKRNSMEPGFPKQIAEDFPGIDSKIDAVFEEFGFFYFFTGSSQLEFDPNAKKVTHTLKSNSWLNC

IC50 (Stromelysin-1) [nM] | IC50 (Matrilysin) [nM] | IC50 [1] [nM] | IC50 [2] [nM] | Compound
30 | 30 | – | – | CNC(=O)[C@H](Cc1ccc(OC)cc1)NC(=O)[C@@H](CC(=O)NO)CC(C)C
– | – | 4.6 | 0.6 | CNC(=O)[C@H](Cc1ccccc1)NC(=O)[C@H](CC(C)C)[C@H](CSc1cccs1)C(=O)NO [BATIMASTAT]
